Source: PubChem
PREPL inh: PREPL enzyme inhibitors, primary screen, biochemical, fluorescence polarization. Prolyl endopeptidase-like (Homo sapiens), Q4J6C6. recombinant PREPL, fluorescence polarization activity-based probe. inhibition, % at 5.96 µM. 320,000 compounds, 0.68% hits. AID 2751, 2010; in the data active = inhibition above about 43%;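 note: 0% = enzyme with DMSO and 100% = wells lacking enzyme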
UBC13 inh: UBC13 polyubiquitin chain formation inhibitors, primary screen, biochemical, TR-FRET, uHTS; Ubiquitin-conjugating enzyme E2 N (Homo sapiens), P61088; inhibition, % at 20 µM; 330,000 compounds, 0.47% hits; in the data active = inhibition above about 45%, passing the limit was not always enough; inconclusive = no clear call, values can overlap the other calls
ALR H2O2 inh: inhibitors of human ALR sulfhydryl oxidase, primary screen, biochemical, H2O2 detection, HRP-luminol luminescence, single point; FAD-linked sulfhydryl oxidase ALR (Homo sapiens), P55789; purified ALR, DTT oxidation; AID 485317, 2010; inhibition, % (concentration not given with the values); 290,000 compounds, 3.8% hits;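 active = mean replicate inhibition above about 79%, with every replicate also reaching it, limit read from the data; inconclusive = only one of the two criteria met; inactive = mean below limit and not every replicate reaching it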
RBBP9 inh: human RBBP9 inhibitors, primary screen, biochemical, fluorescence polarization, FP-Rh probe, HTS. 220,000 compounds, 0.2% hits. recombinant RBBP9. inhibition, % at 7.94 µM;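 active = inhibition above the campaign mean of all tested compounds plus 3 SD, cut at about 14% in these data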;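 note: plate controls were DMSO wells with RBBP9 for no effect and wells lacking RBBP9 protein for full effect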
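System: RBBP9 protein / Quantity: 2.5 µM RBBP9 dispensing solution, before mixing / Also added: Serine-hydrolase probe FP-Rh, 375 nM pre-mixing / Dosing: 7.94 µM single dose, 0.794% DMSO / Timing: enzyme-compound preincubation 30 min, then probe labeling 45 min, 25 °C / Signal: FP readout at 525/598 nm / Controls: DMSO-treated enzyme wells and wells lacking RBBP9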
SUMO HTRF inh: inhibitors of in vitro SUMOylation cascade, primary screen, biochemical, HTRF, uHTS; HTRF SUMOylation assay, SAE1/SAE2 + UBC9; inhibition, % at 35 µM; 290,000 compounds, 0.36% hits; in the data active = inhibition above about 50%, passing the limit was not always enough; inconclusive = no clear call, values can overlap the other calls
Rin1 Abl inh: inhibitors of Rin1-Abl protein binding, primary screen, biochemical, TR-FRET; inhibition, % at 7.35 µM; 360,000 compounds, 0.4% hits; AID 588664, 2011; in the data active = inhibition above about 5%, passing the limit was not always enough
Rin1 Abl conf: Rin1-Abl binding inhibitor retest, confirmation, biochemical, TR-FRET. inhibition, % at 7.35 µM. AID 602124, 2011. shares compounds with Rin1 Abl inh. purified proteins. 1,300 compounds, 49% hits
GFP quench: GFP fluorescence inhibitors and quenchers, artefact control for Rin1-Abl interaction inhibitor project, biochemical | 1,300 compounds, 8.5% hits | inhibition, % at 6.75 µM | shares compounds with Rin1 Abl inh | inhibitors/quenchers counterscreen;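 note: ABL1-eGFP fusion protein alone without its partner RIN1-SBP; 0% = protein with vehicle and 100% = wells lacking protein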
GFP quench DR: GFP fluorescence inhibitors and quenchers, dose response, artefact control for Rin1-Abl interaction inhibitor project, biochemical. 230 tested, under 10 active. IC50, µM. shares compounds with Rin1 Abl inh. AID 602182, 2012. GFP fluorescence interference/quenching counterscreen; call rule not given here;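 note: ABL1-eGFP fusion protein alone without its RIN1 binding partner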
Active calls of the source: *; u = inconclusive; x = no result shown. A selection: hits, their analogues and other compounds. The true share with any hit is near 4.3%. Cut-off read from the data, not from the text of the source, unless noted: active = inhibition above about 6.5%; inactive = the rest.

SMILES | PREPL inh | UBC13 inh | ALR H2O2 inh | RBBP9 inh | SUMO HTRF inh | Rin1 Abl inh | Rin1 Abl conf | GFP quench | others
Cc1ccc(S(=O)(=O)Nc2ccc(C(=O)NC3CC3)cc2)cc1 | 6 | 3 | -19 | x | 2 | -1 | x | x
COc1ccc(Br)cc1CN(C)C(=O)c1ccccc1OCc1c(C)noc1C | 5 | 4 | -1 | x | x | 9.0* | -1 | -2
COc1cnn(-c2ccc(C)cc2)c(=O)c1SCc1ccccc1 | -2 | 4 | -7 | -4 | 10 | -1 | x | x
COc1ccccc1NC(=O)c1c(NC(=O)c2ccco2)sc2c1CCC2 | 5 | 2 | -1 | -9 | 30 | 0 | x | x
Cn1c(N2CCCC2)nc2c1c(=O)n(Cc1ccc(F)cc1)c(=O)n2C | 7 | -1 | x | -5 | 9 | 0 | x | x
CCCCCCn1c(C(C)O)nc2ccccc21 (centres undefined) | 0 | 5 | -1 | -2 | 6 | 21* | 1 | -1
S=c1[nH]nc(-c2ccccn2)n1/N=C/c1ccccc1 | 0 | 3 | 14 | -4 | -5 | -4 | x | x
COC(=O)c1ccccc1NC(=O)N1CCN(c2ccc(OC)cc2)CC1 | 6 | -6 | 41 | -8 | -4 | -1 | x | x
CCOC(=O)CSc1nc2cc(C(=O)N3CCC(C(N)=O)CC3)ccc2c(=O)n1-c1ccccc1 | -7 | 18 | x | -10 | 24 | 9.0* | 1 | -1
CCCCn1c(OC(=S)N(CC)CC)cc(C)nc1=S | x | x | x | x | x | -1 | x | x
CC(C)CCN1CC(=O)N2[C@@H](Cc3c([nH]c4ccccc34)C2(C)C)C1=O | x | 0 | -34 | x | 11 | 4 | x | x
Cc1ccc(-n2[nH]c(=O)c(-c3ccccn3)c2C)cc1 | 14 | 4 | 19 | -3 | 12 | 0 | x | x
CCNS(=O)(=O)c1ccc(CCC(=O)O)cc1 | -3 | 8 | -1 | -5 | 8 | 8.8* | -1 | 1
COc1ccccc1CNc1nc(NCCN2CCNC2=O)c2sccc2n1 | x | x | x | x | x | 12* | 6.9* | -1
Nc1c(C(=O)NCc2ccc3c(c2)OCO3)nnn1Cc1cccc(F)c1 | 15 | 18 | -6 | -6 | 10 | 8.4* | 10* | -2
CCN(CC(=O)Nc1ccc2c(c1)OCCO2)C(=O)c1ccc([N+](=O)[O-])s1 | 17 | -10 | x | x | x | -4 | x | x
Cn1c(NC(=O)c2ccccc2F)c(-c2cccs2)c(=O)c2ccccc21 | 11 | -1 | -3 | -9 | 0 | 2 | x | x
CCOc1ccccc1N1CC(C(=O)N2CCOCC2)CC1=O (centres undefined) | 16 | -2 | 7 | x | -4 | 1 | x | x
N#CCCN(C(=O)CSc1ncccn1)c1ccc2c(c1)OCCO2 | -3 | -5 | -2 | x | x | 8.2* | 8.8* | -1
COc1ccnc2c1c(=O)n(Cc1ccc(Cl)cc1Cl)c(=O)n2C | 1 | 36 | -1 | x | 5 | -2 | x | x
COc1ccc(C(=O)Nc2ccc(NC(=O)c3ccccc3)cc2)cc1S(=O)(=O)N1CCOCC1 | -6 | 4 | -8 | x | 6 | 0 | x | x
CC1=NN(c2ccccc2)C(=O)/C1=C/c1cccc(C)c1 | 3 | -57 | 94* | x | 34 | 9.4* | 1 | 2
O=C1CC(C(=O)Nc2ccccc2)C2(CCCC2)O1 (centres undefined) | -7 | -9 | -22 | -12 | 3 | 7.7* | -2 | -1
Cc1coc(C)c1C(=O)Nc1ccc2ccccc2c1 | x | 3 | x | x | -1 | 2 | x | x
COc1ccc(C(C[N+](=O)[O-])c2c(C)[nH]n(-c3ccccc3)c2=O)cc1 (centres undefined) | 3 | -70 | -42 | x | 87* | 11* | 6.6* | -2
SMILES | PREPL inh | UBC13 inh | ALR H2O2 inh | RBBP9 inh | SUMO HTRF inh | Rin1 Abl inh | Rin1 Abl conf | GFP quench | others
CN(CCC#N)C(=O)COC(=O)C1c2ccccc2Oc2ccccc21 | -3 | 7 | -6 | x | 12 | 2 | x | x
Fc1cccc(F)c1CSc1nc2ccccc2[nH]1 | -2 | -20 | 66 | -7 | 2 | 3 | x | x
Cc1ccc(-c2nn3c(-c4ccco4)nnc3c3ccccc23)cc1S(=O)(=O)NCC1CCCO1 (centres undefined) | -7 | 14 | 5 | -7 | 24 | 11* | 27* | 1 | GFP quench DR=>68
Cc1[nH]n(-c2ccccc2)c(=O)c1/C=N/O | -3 | -4 | 22 | 0 | -8 | 2 | x | x
Cc1cccc(N=Nc2ccc(O)c3ncccc23)c1 | 12 | -168 | x | -7 | -119 | 6.9* | 6.5* | 4
Cc1ccc(Oc2nnc(-c3cccs3)c3ccccc23)cc1 | 12 | -2 | -5 | -9 | -16 | -2 | x | x
NNC(=O)c1oc2nc(-c3ccccc3)cc(-c3ccccc3)c2c1N | 6 | -5 | -2 | x | 17 | 0 | x | x
COc1cnc(-c2ccccn2)nc1Oc1ccc(Cl)cc1 | 29 | -12 | 2 | -12 | 10 | 6.8* | 6 | 1
NC(=S)N(c1ccccc1)c1ccccc1 | 4 | 1 | -3 | -10 | -5 | -3 | x | x
CC(=O)c1cccc(N(CC(=O)NC2CCCC2)C(=O)c2ccc(C)s2)c1 | -7 | -9 | 2 | x | -11 | 7.5* | -1 | -1
Cc1ccc(C(OCC(O)CNC(CO)C(O)c2ccc([N+](=O)[O-])cc2)c2ccccc2)cc1 (centres undefined) | 25 | 14 | 4 | x | 7 | -2 | x | x
COc1cccc(C(NC(C)=O)c2ccc3cccnc3c2O)c1 (centres undefined) | 7 | -17 | 6 | x | -35 | 6.7* | 9.6* | 2
COc1ccccc1N1CCN(Cc2ccc(O)c3ncccc23)CC1 | 39 | 12 | 4 | 0 | -26 | 18* | 3 | 2
COc1cccc2c3cccc(OC)c3c3[nH]cnc3c12 | x | x | x | x | x | 33* | 29* | 0 | GFP quench DR=>68
Cc1ccccc1OCCn1cc(C(=S)N2CCCC2)c2ccccc21 | 42 | 10 | 0 | -10 | x | 2 | x | x
CCCCC(=O)C1CCN(Cc2ccccc2)CC1 | 1 | 2 | 0 | -6 | 13 | 11* | 17* | 0 | GFP quench DR=>68
